Measurements: ChEMBL document CHEMBL1129493 (J Med Chem, 1996)
≈ marks a conversion by molar mass, not a printed value.

Tests used:
[1] = tested on: Candida albicans; assay: Minimum inhibitory concentration evaluated against Candida albicans; assay type: functional
[2] = tested on: P388; assay: Cytotoxic activity was evaluated against P388D1 tumor cells; assay type: functional, cell-based; conditions: Mus musculus
In short: (§1)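 Cytotoxicity was read by MTT dye reduction for suspension cultures or sulforhodamine B for monolayer cultures. For reversal of multidrug resistance, reserpine was added as reversing agent ([…] as printed).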

[3] = tested on: D54 cell line; assay: Cytotoxic Activity was evaluated against D54 tumor cells; assay type: functional, cell-based; conditions: Homo sapiens; in short: as §1
[4] = Cytotoxic activity was evaluated against Daoy tumor cells; assay type: functional, cell-based; conditions: Homo sapiens; in short: as §1
[5] = tested on: A549; assay: Cytotoxic activity evaluated against A549 tumor cells; conditions: Homo sapiens
[6] = tested on: U373 MG; assay: Cytotoxic activity was evaluated against U373MG tumor cells; assay type: functional, cell-based, U-373MG ATCC; conditions: Homo sapiens; in short: as §1
[7] = Cytotoxic activity was evaluated against L tumor cells; assay type: functional, cell-based; conditions: Mus musculus; in short: as §1
[8] = target: T1, Dihydrofolate reductase (Candida albicans, UniProt P22906); assay: Inhibition of Dihydrofolate reductase enzyme from Candida albicans
T1 sequence (P22906 whole entry): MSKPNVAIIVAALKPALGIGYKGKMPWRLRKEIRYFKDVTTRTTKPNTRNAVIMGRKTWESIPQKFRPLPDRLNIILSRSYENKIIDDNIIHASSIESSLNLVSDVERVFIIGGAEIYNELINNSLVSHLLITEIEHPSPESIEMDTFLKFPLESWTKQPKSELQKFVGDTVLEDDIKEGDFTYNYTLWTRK

[9] = tested on: HCT-8; assay: Activity was evaluated against HCT-8 tumor cells; assay type: functional, cell-based; conditions: Homo sapiens; in short: as §1
[10] = Relative concentration of compound in brain compared to concentration in plasma (9.4 ug/mL) at the time of tissue collection from mice; relative concentration; assay type: ADME, organism-based; conditions: mouse, read-out: Other
[11] = tested on: U-87 MG; assay: Cytotoxic activity was evaluated against U87MG tumor cells; assay type: functional, cell-based, U-87MG ATCC; conditions: Homo sapiens; in short: as §1
[12] = tested on: Vero; assay: Cytotoxic Activity was evaluated against Vero tumor cells; assay type: functional, cell-based; conditions: Chlorocebus sabaeus; in short: as §1
[13] = tested on: NCI-H460; assay: Cytotoxic Activity was evaluated against H460 tumor cells; assay type: functional, cell-based; conditions: Homo sapiens; in short: as §1
[14] = Relative concentration of compound (70 mg/Kg) in lung compared to concentration in plasma (160 ug/mL) at the time of tissue collection from rabbit; relative concentration; assay type: ADME, organism-based, Oryctolagus cuniculus; conditions: read-out: Activity
[15] = Relative concentration of compound (70 mg/Kg) in brain compared to concentration in plasma (160 ug/mL) at the time of tissue collection from rabbit; relative concentration; assay type: ADME, organism-based, Oryctolagus cuniculus; conditions: read-out: Activity
[16] = tested on: 143B; assay: Cytotoxic Activity was evaluated against 143B (TK-) tumor cells; assay type: functional, cell-based; conditions: Homo sapiens; in short: as §1
[17] = tested on: Candida albicans; assay: Minimum inhibitory concentration was evaluated against Candida albicans; assay type: functional
[18] = target: T2, Dihydrofolate reductase (Homo sapiens, UniProt P00374); assay: Inhibition of human recombinant Dihydrofolate reductase enzyme
T2 sequence (P00374 whole entry): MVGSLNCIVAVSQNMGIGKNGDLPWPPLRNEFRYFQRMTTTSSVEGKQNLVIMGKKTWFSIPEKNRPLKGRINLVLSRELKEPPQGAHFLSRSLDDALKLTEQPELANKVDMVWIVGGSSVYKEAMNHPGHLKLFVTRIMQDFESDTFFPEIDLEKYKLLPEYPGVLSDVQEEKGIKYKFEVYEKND

SMILES | MIC [1] | IC50 [2] | IC50 [3] | IC50 [4] | IC50 [5] | IC50 [6] | IC50 [7] | Ki [8] | IC50 [9] | Kp [10] | IC50 [11] | IC50 [12] | IC50 [13] | Kp [14] | Kp [15] | IC50 [16] | MIC [17] | Ki [18]
COc1cc(NCc2ccc3nc(N)nc(N)c3c2C)cc(OC)c1OC [TRIMETREXATE] | > 50 µg/mL | 2.7 nM | 60 nM | 12 nM | 5.3 nM | 9.6 nM | 4.7 nM | 1.9 nM | 1.8 nM | 0.1 | 11 nM | 16 nM | – | – | – | – | – | –
CN(Cc1cnc2nc(N)nc(N)c2n1)c1ccc(C(=O)N[C@@H](CCC(=O)O)C(=O)O)cc1 [METHOTREXATE] | – | 4.8 nM | 16 nM | 9 nM | 31 nM | 12 nM | 8.3 nM | – | – | – | 22 nM | 9.2 nM | 9.5 nM | 0.05 | 0.006 | 8.8 nM | – | –
COc1cc(Cn2ccc3c4c(N)nc(N)nc4ccc32)cc(OC)c1OC | – | – | – | – | – | – | – | 0.23 nM | – | – | – | – | – | – | – | – | 5 µg/mL (≈ 13.2 µM) | 0.006 nM
